According to ChEMBL document CHEMBL3044991, “Synthesis and biological activity of 4-(4,6-disubstituted-pyrimidin-2-yloxy)phenoxy acetates” (2010):

Columns and labels:
Type in all cases: functional
Settings in all cases: read-out: GI
Brassica napus [1] = assay: Herbicidal activity against Brassica napus (oilseed rape) assessed as root growth inhibition at 50 mg/L applied to germinated seeds measured after 65 hr at 28 degC
Procedure, shortened: (§1)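 Compounds dissolved in DMF with Tween 20 and diluted in distilled water to an emulsion. Germinated seeds, usually 15 per plate, were placed on two filter papers wetted with test solution in a Petri dish. Plates were kept in the dark for 65 h at 28 (±1) ºC. Root lengths of 10 seeds per plate were measured and averaged. Blank was emulsion without compound; quizalofop-P-ethyl served as control.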

Brassica napus [2] = assay: Herbicidal activity against Brassica napus (oilseed rape) assessed as root growth inhibition at 100 mg/L applied to germinated seeds measured after 65 hr at 28 degC; procedure, shortened: as §1
Digitaria sanguinalis [3] = assay: Herbicidal activity against Digitaria sanguinalis (hairy crabgrass) assessed as root growth inhibition at 50 mg/L applied to germinated seeds measured after 65 hr at 28 degC; procedure, shortened: as §1
Brassica napus [4] = assay: Herbicidal activity against Brassica napus (oilseed rape) assessed as root growth inhibition at 10 mg/L applied to germinated seeds measured after 65 hr at 28 degC; procedure, shortened: as §1
Digitaria sanguinalis [5] = assay: Herbicidal activity against Digitaria sanguinalis (hairy crabgrass) assessed as root growth inhibition at 10 mg/L applied to germinated seeds measured after 65 hr at 28 degC; procedure, shortened: as §1
Digitaria sanguinalis [6] = assay: Herbicidal activity against Digitaria sanguinalis (hairy crabgrass) assessed as root growth inhibition at 100 mg/L applied to germinated seeds measured after 65 hr at 28 degC; procedure, shortened: as §1

SMILES	inhibition of growth at 50 µg/mL (Brassica napus [1])	inhibition of growth at 100 µg/mL (Brassica napus [2])	inhibition of growth at 50 µg/mL (Digitaria sanguinalis [3])	inhibition of growth at 10 µg/mL (Brassica napus [4])	inhibition of growth at 10 µg/mL (Digitaria sanguinalis [5])	inhibition of growth at 100 µg/mL (Digitaria sanguinalis [6])
CCCCOC(=O)COc1ccc(Oc2nc(C)cc(C)n2)cc1	34.2%	50.2%	97.6%	21.5%	42.6%	100%
CCOC(=O)COc1ccc(Oc2nc(C)cc(C)n2)cc1	32.7%	58.4%	98.4%	14.2%	38.5%	100%
CCOC(=O)COc1ccc(Oc2nc(OC)cc(OC)n2)cc1	31%	41.1%	96.2%	13.4%	39.9%	100%
CCCCOC(=O)COc1ccc(Oc2nc(OC)cc(OC)n2)cc1	13.4%	28.3%	96.9%	9.5%	41.8%	100%
COc1cc(OC)nc(Oc2ccc(OCC(=O)OC(C)C)cc2)n1	21%	25.1%	96.5%	14.6%	32.7%	100%
COC(=O)COc1ccc(Oc2nc(C)cc(C)n2)cc1	26.7%	44.7%	97.3%	11.9%	44.7%	100%
COC(=O)COc1ccc(Oc2nc(OC)cc(OC)n2)cc1	34.4%	39.8%	98.5%	22.9%	42.8%	100%
Cc1cc(C)nc(Oc2ccc(OCC(=O)OC(C)C)cc2)n1	14.3%	26.4%	95.1%	9.2%	35%	100%
CCOC(=O)[C@@H](C)Oc1ccc(Oc2cnc3cc(Cl)ccc3n2)cc1 [QUIZALOFOP-P-ETHYL]	39.2%	51.2%	95.3%	33.8%	63.5%	100%
CCCOC(=O)COc1ccc(Oc2nc(OC)cc(OC)n2)cc1	13.1%	15.9%	95.2%	10.1%	32.5%	100%
CCCOC(=O)COc1ccc(Oc2nc(C)cc(C)n2)cc1	33.9%	54.5%	97.5%	12.1%	36.9%	100%
